# Screening results as filed in PubChem.
# Casp6 inh: blocks human caspase-6 cleavage activity | P55212 | 350,000 tested, 0.53% active | inhibition, % at 12.5 µM | purified caspase-6, Z-VEID-R110 cleavage fluorescence;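 active means mean inhibition across replicates at least about 35%, with every replicate also reaching that limit, limit read from the data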;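 further: 0% = median of neutral control wells and 100% = no fluorescence left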
# rRNA inh HTS: inhibitors of bacterial rRNA selective over humanized ribosomes | E. coli WT GFP vs humanized-ribosome RFP mutants, fluorescence, 24 h; hits give low values; DMSO median 0, no signal -100 | GFP signal change (wild-type ribosome), % (concentration not given with the values) | 350,000 tested, 1.6% active | AID 720706;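 active means significant combined selectivity score with lowered wild-type GFP, culture density cut under 30%, mutant RFP and density less affected; inactive means any of these conditions unmet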
# PGC1a acetyl inh: lowers PGC1a acetylation signal in U2OS cells. inhibition, % at 15.6 µM. 350,000 tested, 0.17% active. AlphaScreen anti-acetyl-lysine; with virally co-expressed GCN5 acetyltransferase. AID 651687;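 active means every replicate shows inhibition of at least 40%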;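 further: 0% = neutral control wells and 100% = positive control wells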
# ARNT TACC3 PPI: disrupts binding between human ARNT and TACC3 | Q9Y6A5 | AlphaScreen His-ARNT PAS-B/GST-TACC3 binding, luminescence; TACC3 fragment carries E629A point mutation | inhibition, % at 9.99 µM | 390,000 tested, 0.66% active | AID 623870;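 active means mean inhibition of replicates at least 50% and at least half of replicates each reaching 50%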;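 further: 0% = complete ARNT plus TACC3 wells and 100% = ARNT alone without TACC3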
# S100A4 inh HTS: inhibitors of human S100A4 binding to myosin IIA peptide; P26447; S100A4/TAMRA-MyoIIA peptide fluorescence polarization; inhibition, % at 10.7 µM; 360,000 tested, 0.14% active; AID 652163;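 active means mean inhibition of at least 70% across replicates, with every replicate also reaching that level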
#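 Test system: S100A4 monomer protein; Medium: HEPES pH 7.2 with CaCl2, KCl, NaCl, DTT, Triton; Probe or stimulus: TAMRA-labelled myosin IIA heavy-chain peptide probe, 5 nM; Doses: one dose per compound; Times: polarization read 5 min after assay mix addition, stable 5–60 min; Benchmarks: neutral control DMSO, positive control TFP.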
# ERAP1 HTS inh: inhibitors of human ERAP1 aminopeptidase; recombinant ERAP1, Leu-AMC fluorescence, 60 min; inhibition, % at 10.7 µM; 340,000 tested, 0.15% active; AID 652197;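 active means mean replicate inhibition of at least 30%, or all replicates individually reaching that 30% level; inactive means mean below 30% and not every replicate reaching it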;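 further: 0% = neutral control wells and 100% = L-leucinethiol positive control wells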
# The depositor's hits bear a star; i = inactive; ? = inconclusive; · = not tested or not shown; + = active, no number. In the library only some 2.4% were active in any assay of this set; here they are far more common.
SMILES,Casp6 inh,rRNA inh HTS,PGC1a acetyl inh,ARNT TACC3 PPI,S100A4 inh HTS,ERAP1 HTS inh
Cc1noc(C)c1S(=O)(=O)Nc1ccc2c(c1)C(=O)N([C@H](C)CO)C[C@@H](C)[C@H](CN(C)CC1CCCCC1)OCCCC[C@H](C)O2,-1,-1,·,11,7,-2
CCOc1ccccc1C(=O)NC(C(=O)OCC(=O)Nc1nnc(-c2ccccc2)o1)C(C)C (stereo unspecified),·,·,11,·,·,·
NS(=O)(=O)c1cccc(NC(=O)Nc2ccc(Cl)cc2)c1,0,-31*,-4,-7,-4,-5
O=C(NC(=S)N1CCN(Cc2ccccc2)CC1)c1cccnc1,0,14,?,-2,8,4
CCOC(=O)C1CCCN(C(=O)C(=O)Nc2ccc3nc4n(c(=O)c3c2)CCCCC4)C1 (stereo unspecified),1,-17*,9,12,-2,5
CN(C(=O)C1CCCN(c2ncnc3c2nc2n3CCCCC2)C1)c1cccc(Cl)c1 (stereo unspecified),2,-36*,-6,15,1,2
C[C@H]1CN([C@@H](C)CO)C(=O)Cc2cc(NC(=O)Cn3cnnn3)ccc2O[C@H]1CN(C)Cc1ccc(Oc2ccccc2)cc1,-2,-3,0,0,2,7
CN(C)c1ccc(C=C2C=Cc3ccccc32)cc1,-1,3,6,1,15,-1
COc1ccc(NC(=S)N(Cc2cccc(Br)c2)CC2CCC(C(=O)O)CC2)cc1 (stereo unspecified),0,-6,11,-7,-28,-2
CC(NC(=O)CN1c2cccc3cccc(c23)S1(=O)=O)c1ccc(S(N)(=O)=O)cc1 (stereo unspecified),56*,-1,7,11,-2,-2
O=C(NCCCn1ccnc1)C(=O)NCC1OCCN1S(=O)(=O)c1ccc(Br)cc1 (stereo unspecified),-3,8,·,1,0,-5
C[C@@H]1CCCCO[C@@H](CN(C)S(=O)(=O)c2ccccc2)[C@H](C)CN([C@@H](C)CO)C(=O)c2cc(NC(=O)Nc3ccc(C(F)(F)F)cc3)ccc2O1,1,1,9,-4,-1,1
O=C(N/N=C/c1ccccn1)c1ccc([N+](=O)[O-])cc1,0,23,0,35,-3,0
COc1cccc(C(=O)CSc2nnc(CNS(=O)(=O)c3ccc(C)cc3)n2C)c1,·,·,89*,-7,·,·
CN=c1scc(-c2ccc(F)cc2)n1/N=C/c1ccc(O)c(O)c1,21,-41*,-3,23,7,12
O=C(NCCN1CCN(Cc2ccccc2)CC1)Nc1cc(Cl)cc(Cl)c1,-3,-49*,·,9,-2,-2
CC(=O)OC[C@]12CC[C@H]3[C@@](C)(CC[C@H]4C(C)(C)CCC[C@]34C)[C@@H]1CC(C1=CC(=O)OC1O)O2 (stereo partly specified),21,·,87*,·,-8,3
Cc1ccc(S(=O)(=O)NNC(=O)C(=O)NNc2ccccn2)cc1,·,·,·,63*,·,·
Cc1ccc(S(=O)(=O)Nc2cc(C)c(O)c(Sc3n[nH]c(C)n3)c2)cc1,-2,-43*,·,0,-7,-1
COc1ccc(NC(=O)N2C[C@@H](O)COC[C@H]3O[C@@H](CC(=O)N4CCN(C)CC4)CC[C@@H]32)cc1,1,6,3,-8,12,3
CC(C)(C)c1ccc(OCC(=O)N/N=C/C2CC=CCC2)cc1 (stereo unspecified),0,-2,-21,25*,9,4
O=C(O)CC1S/C(=N/N=C/c2ccc(-c3ccc(Cl)c([N+](=O)[O-])c3)o2)NC1=O (stereo unspecified),35*,15,2,-11,-3,-6
CC(=O)N(C)C[C@H]1Oc2ccc(N)cc2CC(=O)N(C)C[C@H]1C,·,1,·,·,·,·
COc1cccc([C@@H]2CC=C(C(=O)O)[C@H](c3ccc(C)cc3)N2S(=O)(=O)c2ccc(C)cc2)c1,3,-19*,13,1,2,1
COc1cccc2cc(C(=O)C3=C(O)C(=O)N(c4cc(C)on4)C3c3cccs3)oc12 (stereo unspecified),12,-26*,·,11,-3,5
SMILES,Casp6 inh,rRNA inh HTS,PGC1a acetyl inh,ARNT TACC3 PPI,S100A4 inh HTS,ERAP1 HTS inh
CN(C)C(=O)C[C@H]1C[C@H]2c3cc(NC(=O)c4cccnc4)ccc3O[C@H]2[C@H](CO)O1,-3,2,3,4,7,-2
COc1cccc(/C=C2\SC(=S)N(CCCC(=O)Nc3ccc(C(=O)O)cc3)C2=O)c1,0,9,·,-1,13,4
COc1ccc2c3c([nH]c2c1)[C@@H](CO)N(Cc1ccccc1)CC31CN(S(C)(=O)=O)C1,·,-1,1,·,·,·
CN(C)C(=O)C[C@H]1CC[C@H]2[C@H](COc3ccc(NC(=O)Nc4cccc(Cl)c4)cc3C(=O)N2C)O1,-3,-2,1,3,1,-2
O=C(NCC[C@@H]1CC[C@@H](NC(=O)C2CCCC2)[C@H](CO)O1)Nc1ccc(Cl)cc1,-4,-28,-5,-10,1,0
C[C@@H]1CN([C@H](C)CO)C(=O)c2cc(NC(=O)Nc3ccc(F)cc3)ccc2O[C@@H]1CN(C)C,2,3,-1,-26,-5,0
Cc1ccc(S(=O)(=O)Nc2ccc3c(c2)CC(=O)N([C@@H](C)CO)C[C@H](C)[C@@H](CN(C)C(=O)Nc2ccc4c(c2)OCO4)O3)cc1,0,0,2,-19,-1,2
CN1CCN(C(=O)C(=O)c2cn(CC(=O)N3CCOCC3)c3ccccc23)CC1,1,·,2,·,-4,-3
COc1ccc(NC(=O)Nc2ccc3c(c2)CC(=O)N([C@@H](C)CO)C[C@@H](C)[C@H](CN(C)S(=O)(=O)c2ccc(C)cc2)O3)cc1,2,-5,14,·,-7,-1
Cc1ccc(S(=O)(=O)N2CCCCC2C(=O)N2CCN(C)CC2)cc1 (stereo unspecified),·,·,-7,6,·,·
Cn1c(=O)c2c(nc(N3CCc4ccccc4C3)n2C)n(C)c1=O,4,-22*,-7,44,64,1
CC(C)C[C@@H]1COc2cccc(N3CCCC3)c2S(=O)(=O)N1,-1,-28*,·,·,1,-4
C[C@@H]1CN([C@@H](C)CO)S(=O)(=O)c2ccc(-c3ccc(F)cc3)cc2O[C@H]1CN(C)C(=O)Nc1ccccc1F,2,-4,-8,-9,-2,-1
Cc1ccn2c(=O)nc(SCC(=O)N3CCC(C)CC3)nc2c1,52*,7,19,-1,-1,-1
N#Cc1cc(Cl)c(NCC2CCCO2)cc1C#N (stereo unspecified),0,18,·,-13,-4,-1
CCN=C1SC(C(=O)Nc2cc(Cl)cc(Cl)c2)CC(=O)N1CC (stereo unspecified),-2,15,-4,+,1,0
Fc1ccc(-c2csc(-c3ccncc3)n2)cc1,-1,-1,1,-3,2,1
COc1ccccc1CN(C)C(=O)c1cnc(C)cn1,2,9,-4,-27,6,-2
S=c1[nH]cnc2scc(-c3ccc(Cl)cc3)c12,4,-51*,9,·,-17,2
O=c1nc2s/c(=C\c3ccc(-c4ccccc4[N+](=O)[O-])o3)c(=O)n2nc1-c1ccccc1,39*,1,·,12,-8,3
O=C(Cc1ccccn1)N[C@@H]1CC[C@H](CCNC(=O)c2cc(Cl)cc(Cl)c2)O[C@@H]1CO,1,-1,10,-9,9,0
O=C(NC1CCCCC1)[C@H]1[C@H](CO)[C@H]2Cn3c(cccc3=O)[C@H]2N1C(=O)CC1CC1,-3,1,2,0,102*,7
COC(=O)c1ccccc1-c1c2ccc(=N)cc-2oc2cc(N)ccc12,i,64,1,10,+,9
O=C(C[C@H]1CC[C@H](NS(=O)(=O)c2cccc(F)c2)[C@@H](CO)O1)NCc1ccc2c(c1)OCO2,-2,2,-1,-3,105*,3
